Measurements: ChEMBL document CHEMBL2021801, “Thienopyridine ureas as dual inhibitors of the VEGF and Aurora kinase families” (Bioorg Med Chem Lett, 2012)
The source made the active and inactive calls. No cut-off for these calls is given here.

Columns and labels:
Aurora kinase B [1] = target: T1, Aurora kinase B (Homo sapiens, UniProt Q96GD4); assay: Inhibition of Aurora B using 1 mM ATP by HTRF assay
Aurora kinase B [2] = target: T1, Aurora kinase B; conditions: NCI-H1229
Mus musculus [3] = assay: In vivo inhibition of KDR in po dosed mouse assessed as estradiol-induced uterine edema; assay type: functional
Cytochrome P450 3A4 [4] = target: T2, Cytochrome P450 3A4 (Homo sapiens, UniProt P08684); assay: Inhibition of CYP3A4 up to 10 uM; assay type: ADME
T2 sequence (P08684 whole entry): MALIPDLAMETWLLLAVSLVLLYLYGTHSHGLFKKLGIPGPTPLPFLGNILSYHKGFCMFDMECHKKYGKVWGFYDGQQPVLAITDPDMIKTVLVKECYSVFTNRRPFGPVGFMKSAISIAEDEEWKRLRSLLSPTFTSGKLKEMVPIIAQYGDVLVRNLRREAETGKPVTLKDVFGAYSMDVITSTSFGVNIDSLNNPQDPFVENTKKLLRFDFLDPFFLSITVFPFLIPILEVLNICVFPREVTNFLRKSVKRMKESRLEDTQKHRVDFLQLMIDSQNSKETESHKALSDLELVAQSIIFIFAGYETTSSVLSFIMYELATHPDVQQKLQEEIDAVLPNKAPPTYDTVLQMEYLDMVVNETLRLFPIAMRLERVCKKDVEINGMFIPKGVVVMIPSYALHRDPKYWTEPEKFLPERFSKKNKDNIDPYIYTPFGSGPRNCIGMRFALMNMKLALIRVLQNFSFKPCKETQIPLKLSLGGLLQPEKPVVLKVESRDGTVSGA

[5] = Half life in CD1 (ICR) mouse at 3 mg/kg, iv; assay type: ADME, organism-based; set-up: dose 3 mg/kg, route intravenous; conditions: in vivo
[6] = Volume of distribution in CD1 (ICR) mouse at 3 mg/kg, iv; assay type: ADME, organism-based; set-up: dose 3 mg/kg, route intravenous; conditions: in vivo
[7] = Clearance in CD1 (ICR) mouse at 3 mg/kg, iv; assay type: ADME, organism-based; set-up: dose 3 mg/kg, route intravenous; conditions: in vivo
[8] = AUC in CD1 (ICR) mouse at 10 mg/kg, po; assay type: ADME, organism-based; set-up: dose 10 mg/kg, route oral; conditions: plasma
[9] = Oral bioavailability in CD1 (ICR) mouse at 10 mg/kg; assay type: ADME, organism-based; conditions: in vivo
[10] = target: T3, Vascular endothelial growth factor receptor 2 (Homo sapiens, UniProt P35968); assay: Inhibition of KDR using 1 mM ATP by HTRF assay
T3 sequence (P35968 whole entry): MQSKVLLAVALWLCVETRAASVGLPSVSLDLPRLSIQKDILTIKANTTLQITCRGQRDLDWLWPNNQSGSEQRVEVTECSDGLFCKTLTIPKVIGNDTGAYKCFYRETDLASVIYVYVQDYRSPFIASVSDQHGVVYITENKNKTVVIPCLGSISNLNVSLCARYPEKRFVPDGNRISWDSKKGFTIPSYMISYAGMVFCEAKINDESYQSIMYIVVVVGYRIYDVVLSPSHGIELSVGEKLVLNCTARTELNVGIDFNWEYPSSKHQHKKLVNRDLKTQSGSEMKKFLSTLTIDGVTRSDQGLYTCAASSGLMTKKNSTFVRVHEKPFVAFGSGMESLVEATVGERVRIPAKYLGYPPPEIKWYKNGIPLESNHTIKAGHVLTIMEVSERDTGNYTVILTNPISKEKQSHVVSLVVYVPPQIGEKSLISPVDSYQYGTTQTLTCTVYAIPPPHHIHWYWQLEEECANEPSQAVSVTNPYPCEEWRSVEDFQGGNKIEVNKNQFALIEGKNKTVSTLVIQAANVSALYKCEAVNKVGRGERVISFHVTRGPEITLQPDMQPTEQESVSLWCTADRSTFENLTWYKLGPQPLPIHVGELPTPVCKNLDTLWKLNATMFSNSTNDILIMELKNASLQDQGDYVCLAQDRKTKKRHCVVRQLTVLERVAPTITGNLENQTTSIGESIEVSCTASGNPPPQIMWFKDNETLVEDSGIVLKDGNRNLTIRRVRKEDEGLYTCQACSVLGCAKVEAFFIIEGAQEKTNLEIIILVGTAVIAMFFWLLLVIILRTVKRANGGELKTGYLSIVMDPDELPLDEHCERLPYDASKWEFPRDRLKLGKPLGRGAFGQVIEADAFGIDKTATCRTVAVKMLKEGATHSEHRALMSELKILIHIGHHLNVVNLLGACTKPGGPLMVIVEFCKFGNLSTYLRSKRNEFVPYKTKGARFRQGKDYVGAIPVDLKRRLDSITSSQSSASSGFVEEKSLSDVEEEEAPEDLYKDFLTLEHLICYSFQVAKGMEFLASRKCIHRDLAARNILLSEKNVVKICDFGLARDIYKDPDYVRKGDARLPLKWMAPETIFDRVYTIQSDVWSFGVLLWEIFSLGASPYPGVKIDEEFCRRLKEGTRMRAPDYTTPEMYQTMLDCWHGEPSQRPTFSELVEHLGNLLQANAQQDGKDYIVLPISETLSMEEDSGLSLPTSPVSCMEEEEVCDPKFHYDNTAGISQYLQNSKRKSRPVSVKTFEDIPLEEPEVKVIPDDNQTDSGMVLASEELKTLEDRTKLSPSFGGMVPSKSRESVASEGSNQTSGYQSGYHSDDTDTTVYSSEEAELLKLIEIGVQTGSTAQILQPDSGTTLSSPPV

[11] = target: T3, Vascular endothelial growth factor receptor 2; assay: Inhibition of human KDR phosphorylation expressed in mouse NIH3T3 cells; assay type: cell-based
Mus musculus [12] = assay: In vivo inhibition of KDR in mouse assessed as estradiol-induced uterine edema up to 30 mg/kg, po; assay type: functional, organism-based; set-up: dose 30 mg/kg
Procedure, shortened: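 Estradiol-induced uterine edema model in mice, a readout of acute in vivo KDR activity. Compound is given orally and ED50 is reported in mg/kg po. Procedure follows the cited reference.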

Cytochrome P450 3A4 [13] = target: T2, Cytochrome P450 3A4; assay: Inhibition of CYP3A4; assay type: ADME
Cytochrome P450 3A4 [14] = target: T2, Cytochrome P450 3A4; assay: Inhibition of CYP3A4 preincubated for 15 mins; assay type: ADME
HT-1080 = assay: Antitumor activity against human HT1080 cells xenografted in mouse assessed as tumor growth inhibition at 10 mg/kg, po qd; assay type: functional; conditions: read-out: GI

T1 sequence (Q96GD4 whole entry): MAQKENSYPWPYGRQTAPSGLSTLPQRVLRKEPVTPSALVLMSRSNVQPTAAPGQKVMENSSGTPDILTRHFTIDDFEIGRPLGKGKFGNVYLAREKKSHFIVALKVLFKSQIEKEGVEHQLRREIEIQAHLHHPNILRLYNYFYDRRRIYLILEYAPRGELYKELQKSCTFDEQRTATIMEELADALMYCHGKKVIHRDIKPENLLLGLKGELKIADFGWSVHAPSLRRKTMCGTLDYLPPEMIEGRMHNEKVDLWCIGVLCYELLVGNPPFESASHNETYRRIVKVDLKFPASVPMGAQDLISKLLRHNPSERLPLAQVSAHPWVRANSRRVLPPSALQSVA

| SMILES | IC50 (Aurora kinase B [1]) | EC15 (Aurora kinase B [2]) | inhibition (INH) (Cytochrome P450 3A4 [4]) | half-life [5] | Vd [6] | clearance [7] | AUC [8] | bioavailability [9] | IC50 [10] | IC50 [11] | IC50 (Cytochrome P450 3A4 [13]) | IC50 (Cytochrome P450 3A4 [14]) | ED50 (Mus musculus [3]) | Activity (Mus musculus [12]) | inhibition in vivo at 10 mg/kg (HT-1080) |
| --- | --- | --- | --- | --- | --- | --- | --- | --- | --- | --- | --- | --- | --- | --- | --- |
| Cc1cccc(NC(=O)Nc2ccc(-c3csc4c(-c5cn[nH]c5)cnc(N)c34)cc2)c1 | 8 nM | 31 nM | – | – | – | – | – | – | – | – | – | – | – | – | – |
| Cc1cccc(NC(=O)Nc2ccc(-c3csc4c(-c5ccsc5)cnc(N)c34)cc2)c1 | 179 nM | > 300 nM | – | – | – | – | – | – | 9 nM | 31 nM | – | – | – | – | – |
| Cc1ccc(NC(=O)Nc2ccc(-c3csc4c(-c5cnn(C)c5)cnc(N)c34)cc2)cc1 | 50 nM | 64 nM | – | – | – | – | – | – | – | – | – | – | 1 mg/kg | – | – |
| Nc1ncc(-c2cnn(CCN3CCCCC3)c2)c2scc(-c3ccc(NC(=O)Nc4cccc(F)c4)cc3)c12 | 8 nM | < 3 nM | – | – | – | – | – | – | 4 nM | – | – | – | > 10 mg/kg | – | – |
| Cc1cccc(NC(=O)Nc2ccc(-c3csc4ccnc(N)c34)cc2)c1 | – | 4140 nM | – | 0.3 h | 1.7 L/kg | 66.7 mL/min/kg | 450 ng·h/mL | 18% | – | – | – | – | – | inactive | – |
| CS(=O)(=O)CCn1cc(-c2cnc(N)c3c(-c4ccc(NC(=O)Nc5cccc(F)c5)cc4)csc23)cn1 | 11 nM | 4 nM | – | – | – | – | – | – | 1 nM | – | – | – | 10 mg/kg | – | – |
| Nc1ncc(-c2cnn(CCCN3CC[C@@H](O)C3)c2)c2scc(-c3ccc(NC(=O)Nc4cccc(F)c4)cc3)c12 | 2 nM | < 1 nM | – | – | – | – | – | – | 2 nM | – | – | – | – | – | – |
| COc1ccc(NC(=O)Nc2ccc(-c3csc4c(-c5cnn(C)c5)cnc(N)c34)cc2)cc1 | 114 nM | 57 nM | < 20% | 1.3 h | 1.5 L/kg | 15 mL/min/kg | 5220 ng·h/mL | 44% | 6 nM | – | – | – | 1.3 mg/kg | – | – |
| Cc1cccc(NC(=O)Nc2ccc(-c3csc4c(-c5cnn(C)c5)cnc(N)c34)cc2)c1 | – | 55 nM | – | 1.5 h | 2.3 L/kg | 18.3 mL/min/kg | 5640 ng·h/mL | 59% | – | – | – | – | 1 mg/kg | – | > 70% |
| Cc1cccc(NC(=O)Nc2ccc(-c3csc4c(-c5cc[nH]n5)cnc(N)c34)cc2)c1 | 66 nM | 161 nM | – | – | – | – | – | – | 6 nM | 3 nM | – | – | – | – | – |

Now from value to compound, other results behind:

| IC50 (Aurora kinase B [1]) | EC15 (Aurora kinase B [2]) | inhibition (INH) (Cytochrome P450 3A4 [4]) | half-life [5] | Vd [6] | clearance [7] | AUC [8] | bioavailability [9] | IC50 [10] | IC50 [11] | IC50 (Cytochrome P450 3A4 [13]) | IC50 (Cytochrome P450 3A4 [14]) | SMILES | ED50 (Mus musculus [3]) | Activity (Mus musculus [12]) | inhibition in vivo at 10 mg/kg (HT-1080) |
| --- | --- | --- | --- | --- | --- | --- | --- | --- | --- | --- | --- | --- | --- | --- | --- |
| 1 nM | 2 nM | < 20% | 2.9 h | 1.2 L/kg | 5 mL/min/kg | 14600 ng·h/mL | 42% | – | – | – | – | C[C@@H](O)Cn1cc(-c2cnc(N)c3c(-c4ccc(NC(=O)Nc5cccc(F)c5)cc4)csc23)cn1 | 1.2 mg/kg | – | – |
| 5 nM | 1 nM | – | – | – | – | – | – | 6 nM | – | – | – | CN1CCC(n2cc(-c3cnc(N)c4c(-c5ccc(NC(=O)Nc6cccc(F)c6)cc5)csc34)cn2)C1=O (stereo not given) | 0.4 mg/kg | – | – |
| 23 nM | 413 nM | – | – | – | – | – | – | 2 nM | – | – | – | Cn1cc(-c2cnc(N)c3c(-c4ccc(NC(=O)Nc5cccc(C(N)=O)c5)cc4)csc23)cn1 | > 10 mg/kg | – | – |
| 9 nM | 6 nM | – | 3.6 h | 0.9 L/kg | 3.33 mL/min/kg | 44000 ng·h/mL | 78% | – | – | 7900 nM | 2700 nM | Cn1cc(-c2cnc(N)c3c(-c4ccc(NC(=O)Nc5cccc(F)c5)cc4)csc23)cn1 | 0.3 mg/kg | – | > 70% |
| 18 nM | < 30 nM | – | – | – | – | – | – | 3 nM | – | – | – | Cn1cc(-c2cnc(N)c3c(-c4ccc(NC(=O)Nc5ccccc5F)cc4)csc23)cn1 | 1.1 mg/kg | – | – |
| 6 nM | 9 nM | – | – | – | – | – | – | 3 nM | – | – | – | Cn1cc(-c2cnc(N)c3c(-c4ccc(NC(=O)Nc5ccccc5)cc4)csc23)cn1 | 0.3 mg/kg | – | – |
